In the library only some 4.5% were active in any assay of this set; here they are far more common.
OX1R antag-1 – OX1R (HCRTR1) antagonists, primary screen, fluorescence, CHO/OX1R cells, Fluo-8 calcium, orexin A. Orexin/Hypocretin receptor type 1 (Homo sapiens), O43613. Fluo-8 calcium fluorescence. inhibition, % at 5 µM. hit rate 0.43% among 330,000. AID 434989, 2010;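 active = inhibition above its plate's threshold, mean inhibition of all tested compounds on the plate plus 3 SD, cut at about 37% in these data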;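 also: 0% = orexin A challenge wells and 100% = SB-334867-A antagonist wells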
Target sequence (O43613 whole entry, looked up): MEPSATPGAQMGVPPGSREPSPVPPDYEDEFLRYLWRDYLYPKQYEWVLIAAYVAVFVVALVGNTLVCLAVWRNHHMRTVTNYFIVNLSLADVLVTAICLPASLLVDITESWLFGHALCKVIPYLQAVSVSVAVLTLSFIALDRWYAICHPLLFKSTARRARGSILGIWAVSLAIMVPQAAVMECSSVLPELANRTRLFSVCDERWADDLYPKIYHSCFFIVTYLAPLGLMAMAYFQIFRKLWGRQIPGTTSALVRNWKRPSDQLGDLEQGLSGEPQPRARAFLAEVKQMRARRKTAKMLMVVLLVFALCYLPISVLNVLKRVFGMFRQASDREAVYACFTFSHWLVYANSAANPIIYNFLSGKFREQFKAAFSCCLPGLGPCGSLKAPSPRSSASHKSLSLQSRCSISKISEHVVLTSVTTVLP
GPR7 antag – GPR7 receptor antagonists, primary screen, cell-based, fluorescence, single concentration; Neuropeptides B/W receptor type 1 (Homo sapiens), P48145; GPR7-expressing cells, fluorescence antagonist assay; inhibition, % at 4.4 µM; hit rate 1.1% among 290,000; AID 1861, 2009; in the data active = inhibition above about 16%, passing the limit was not always enough;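 also: cells stimulated with the agonist NPW; 0% = agonist with vehicle and 100% = vehicle without agonist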
Target sequence (P48145 whole entry, looked up): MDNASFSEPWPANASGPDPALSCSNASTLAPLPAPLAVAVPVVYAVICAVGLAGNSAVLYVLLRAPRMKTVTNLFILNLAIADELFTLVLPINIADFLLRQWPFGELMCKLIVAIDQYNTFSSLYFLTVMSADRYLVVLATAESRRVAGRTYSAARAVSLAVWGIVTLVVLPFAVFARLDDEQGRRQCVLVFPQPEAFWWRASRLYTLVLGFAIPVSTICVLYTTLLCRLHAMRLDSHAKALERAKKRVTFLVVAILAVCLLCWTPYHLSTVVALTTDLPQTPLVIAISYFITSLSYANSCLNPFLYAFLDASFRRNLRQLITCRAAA
TAAR1 antagonist – human TAAR1 antagonists, primary screen, Fluo-8 calcium fluorescence, CHO RD-HGA16 cells; Trace amine-associated receptor 1 (Homo sapiens), Q96RJ0; antagonist; inhibition, % at 3 µM; hit rate 1.5% among 360,000; AID 624466, 2012;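 active = inhibition above a per-plate cutoff, the mean inhibition of test compounds on that plate plus 3 SD, cut at about 49% in these data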;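 also: 0% = DMSO plus EC80 beta-PEA response and 100% = DMSO alone without agonist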
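System: RD-HGA16 CHO cells with stable hTAAR1 and Gα16 | Probe or stimulus: EC80 β-phenethylamine stimulus | Dosing: 3 µM, single point | Times: Dye loading 75 min at 37 °C, then 30 min room temperature | Measured by: Fluo-8 calcium-sensitive fluorescence | Read-out basis: % inhibition of agonist calcium response | Replicates: n of 1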
TAAR1 agonist – human TAAR1 agonists, primary screen, Fluo-8 calcium fluorescence, CHO RD-HGA16 cells. vehicle wells 0%, saturating PEA agonist 100%. activation, % at 3 µM. hit rate 0.99% among 360,000;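 active = activation above the mean activation of all test compounds in the run plus 3 SD, cut at about 38% in these data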
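Assay system – CHO-derived RD-HGA16 cells with stable Gα16 and human TAAR1 · Compound dosing – one-point dosing at 3 µM (nominal) · Incubation – 17-24 h seeding, 75 min 37 °C dye, 30 min RT · Measured by – kinetic Fluo-8 calcium fluorescence · Control set – DMSO vehicle as 0%, PEA at EC100 as 100% · Repeats – single well for each compound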
CHO parental Ca – ATP-evoked calcium signal inhibitors, parental CHO, primary screen, counter-screen for OX1R antagonist project, cell-based, fluorescence, Fluo-8 calcium dye. hit rate 0.63% among 330,000. AID 463079, 2010. parental CHO-K1, ATP-induced calcium, Fluo-8 fluorescence. inhibition, % at 5.6 µM;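 active = inhibition above that plate's mean sample inhibition plus 3 SD, cut at about 26% in these data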;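 also: 0% = ATP-challenged DMSO wells and 100% = DMSO wells without ATP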
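material = parental CHO cells | also added = ATP as calcium-mobilizing challenge | dosing = single point at 5.6 µM | detection = intracellular calcium via Fluo-8 no-wash fluorescent dye | read-out = % inhibition | benchmarks = low control ATP plus DMSO, high control DMSO only | repeats = one well per compound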
OX1R antag-2 – antagonists of human orexin 1 receptor (OX1R); Orexin/Hypocretin receptor type 1 (Homo sapiens), O43613; OX1R-expressing cells, FRET antagonist read-out; inhibition, % at 6.6 µM; hit rate 1.8% among 330,000; AID 485270, 2010; in the data active = inhibition mostly above about 38%, no sharp cut-off; inactive = mostly below about 40%;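 also: 0% = agonist challenge alone and 100% = reference antagonist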
OX1R Ca confirm – OX1R (HCRTR1) antagonists, confirmation, fluorescence, CHO/OX1R cells, Fluo-8 calcium, orexin A; shares compounds with OX1R antag-1; orexin A calcium Fluo-8 fluorescence; inhibition, % at 5 µM; hit rate 38% among 1,100; AID 492963, 2010; in the data active = inhibition above about 29%;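 also: 0% = agonist challenge alone and 100% = reference antagonist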
CHO Ca counter – ATP-evoked calcium inhibition in parental CHO, counter-screen for OX1R antagonist project, cell-based, fluorescence, CHO-K1, triplicate; shares compounds with OX1R antag-1; ATP-induced calcium, Fluo-8 fluorescence; inhibition, % at 5.6 µM; hit rate 9.3% among 1,100; AID 492965, 2010;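 active = inhibition above a per-plate limit, the mean inhibition of that plate's test compounds plus 3 SD, cut at about 25% in these data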;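 also: 0% = ATP challenge with DMSO and 100% = DMSO without ATP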
OX1R HTRF conf – OX1R (HCRTR1) antagonists, confirmation, cell-based, HTRF; inhibition, % at 6.6 µM; shares compounds with OX1R antag-2; AID 492964, 2010; OX1R-expressing cells, HTRF antagonist assay; hit rate 49% among 1,800; in the data active = inhibition above about 55%;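 also: CHO cells expressing OX1R stimulated with orexin A at about EC80; 0% = agonist challenge alone and 100% = reference antagonist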
CHO-K1 HTRF cnt – signal inhibition in parental CHO-K1 cells, counter-screen for OX1R antagonist project, cell-based, HTRF | shares compounds with OX1R antag-2 | HTRF counterscreen | inhibition, % at 6.6 µM | hit rate 48% among 1,800 | AID 493232, 2011; in the data active = inhibition above about 17%;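 also: 0% = agonist challenge with vehicle and 100% = vehicle alone without agonist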
Active calls of the source: *; x = no result shown.

SMILES | OX1R antag-1 | GPR7 antag | TAAR1 antagonist | TAAR1 agonist | CHO parental Ca | OX1R antag-2 | OX1R Ca confirm | CHO Ca counter | others
CC(C)Cc1ccc(-c2cc3nc(NCCCn4ccnc4)ccn3n2)cc1 | x | x | 14.5 | 17.0 | x | x | x | x
COc1ccc(NC(=O)CSc2nnc(-c3ccoc3C)n2CCc2ccccc2)cc1 | 32.3 | 17.5 | 13.5 | 10.2 | -30.9 | 65.3 | 8.5 | -8.2
O=C(Nc1cccc2ccccc12)c1ccccc1 | -4.5 | -5.2 | -9.5 | 0.3 | -13.6 | 3.5 | x | x
Cc1cc(N/N=C/c2ccc(O)c(C)c2O)nc(-c2ccccc2O)n1 | 50.7* | -6.2 | 56.6* | 12.8 | 18.1 | 63.4* | 39.5* | 3.8 | OX1R HTRF conf=47.0;CHO-K1 HTRF cnt=17.3*
O=c1c2ccccc2oc2cc(-c3ccc4cc[nH]c4c3)ccc12 | 75.1* | x | 1.8 | 6.5 | -26.9 | 79.6* | 21.8 | -7.5 | OX1R HTRF conf=77.7*;CHO-K1 HTRF cnt=1.7
CC1(c2ccc3c(c2)OCCO3)NC(=O)N(CC(=O)c2ccc[nH]2)C1=O (configuration not stated) | -10.2 | x | 5.0 | 7.2 | -0.1 | 1.0 | x | x
COC(=O)c1cc2c(c3c4cc(F)ccc4n(S(=O)(=O)c4ccc(C)cc4)c13)C(=O)N(C)C2 | x | x | -5.5 | -1.6 | x | x | x | x
Cc1cc(NCCCN)nc(-c2ccccc2O)n1 | 41.0 | 0.2 | 23.6 | 2.2 | 6.0 | 55.2* | 17.7 | -3.2 | OX1R HTRF conf=22.0;CHO-K1 HTRF cnt=3.1
CC(C)n1ncc2c(C(=O)NCC(=O)Nc3ccccc3Br)cc(C3CC3)nc21 | 44.6* | x | x | x | -35.1 | 39.7* | 4.2 | -3.5 | OX1R HTRF conf=44.4;CHO-K1 HTRF cnt=2.3
COc1ccccc1C(=O)COC(=O)c1ccc(N(C)C)cc1 | 30.1 | -11.1 | 22.9 | 8.5 | -0.4 | 33.8 | 8.9 | 19.4
Cc1ccc(C(=O)Nc2ccc(Br)c(C(F)(F)F)c2)cc1 | 29.3 | -5.6 | 13.3 | 3.8 | -3.4 | 50.7* | 6.0 | 3.5 | OX1R HTRF conf=33.9;CHO-K1 HTRF cnt=12.0
O=c1cc(-c2ccsc2)oc2ccc(-c3ccc4cc[nH]c4c3)cc12 | 72.4* | x | 43.6 | 13.7 | 4.0 | 63.1* | 37.0* | -9.5 | OX1R HTRF conf=75.3*;CHO-K1 HTRF cnt=-7.3
CC(=O)Nc1ccc(-c2nnc(SCC(=O)Nc3ccc4c(c3)oc3ccccc34)n2C)cc1 | 25.4 | 13.5 | -6.2 | 1.4 | 12.0 | 13.1 | -0.8 | -2.3
Cc1ccc(C)c(N(CC(=O)NC2CCCC2)C(=O)c2oc(C(C)(C)C)cc2C)c1 | 94.7* | 22.7 | -23.7 | 3.8 | 7.3 | 63.2* | 47.2* | -2.5 | OX1R HTRF conf=71.2*;CHO-K1 HTRF cnt=1.9
CCNC(=O)Nc1cc(S(=O)(=O)Nc2ccc(OC)cc2)ccc1N1CCOCC1 | 41.0* | x | x | x | 14.1 | 11.5 | 35.6* | 75.0*
O=C(CSc1ccc2ccccc2c1Br)Nc1cccc(S(=O)(=O)NC2=NCCCCC2)c1 | 29.9 | -1.9 | -4.3 | 2.5 | -2.2 | 36.0 | 16.8 | -14.6
OCCN1CCN(c2ncnc3c2ncn3[C@H]2CN(Cc3ccc(F)cc3)C[C@@H](CO)O2)CC1 | x | x | 2.7 | 1.4 | x | x | x | x
CCCSc1ccc2nc(-c3ccccc3)cn2c1 | -24.0 | -12.7 | -2.5 | -0.6 | -16.5 | 10.4 | x | x
O=c1oc(CCCO)cc2ccc(C#Cc3ccsc3)cc12 | 54.8* | x | 12.4 | 12.8 | 10.0 | 41.5* | 19.9 | 9.5 | OX1R HTRF conf=33.6;CHO-K1 HTRF cnt=1.2
CCOc1ccc(NC(=O)CN(C)C(=O)c2cc(-c3cccs3)nn2-c2ccccc2)cc1OCC | -32.5 | x | 26.6 | 0.1 | -27.1 | 24.4 | x | x
Fc1ccc(Nc2nc(NCc3ccccc3)nc3ccsc23)cc1 | x | x | 19.9 | 10.8 | x | x | x | x
N#CCC1(O)C(=O)Nc2ccccc21 (configuration not stated) | x | x | -4.8 | 0.2 | x | x | x | x
CCCC/C(C)=N/NC(=O)CN(c1ccc(Br)cc1)S(=O)(=O)c1ccccc1 | -35.0 | -12.1 | 6.7 | -3.2 | -35.0 | -1.1 | x | x
OC(CN1CCCCC1)Cn1c2ccccc2c2cc(Br)ccc21 (configuration not stated) | 37.3 | 34.8 | 15.1 | 16.2 | 10.6 | 13.5 | 14.4 | -3.9
COc1ccc(-n2c(=S)[nH]c3cc(C(=O)Nc4ccc(C)c(F)c4)ccc3c2=O)c(OC)c1 | 21.2 | 12.8 | 13.2 | 4.8 | 15.0 | 44.4 | 16.0 | 15.1
SMILES | OX1R antag-1 | GPR7 antag | TAAR1 antagonist | TAAR1 agonist | CHO parental Ca | OX1R antag-2 | OX1R Ca confirm | CHO Ca counter | others
CCOC(=O)C1=C(COC(=O)c2cc(Br)c(Br)s2)NC(=O)NC1C (configuration not stated) | 31.6 | x | 35.7 | 6.7 | -22.8 | 49.3* | 18.9 | -7.9 | OX1R HTRF conf=30.6;CHO-K1 HTRF cnt=7.4
COc1ccc(N2CCN(CCNS(=O)(=O)c3ccc(C)cc3)CC2)cc1 | -21.6 | -1.3 | -5.3 | -0.8 | -4.1 | 8.3 | x | x
CC(=Nc1ccccc1O)c1sc2ccccc2c1O | 34.1 | -2.5 | 43.7 | 30.0 | 24.1 | 30.3 | 10.7 | 0.1
COCCn1c(=O)[nH]c2cc(C(=O)N3CCN(c4cccc(Cl)c4)CC3)ccc2c1=O | 25.1 | -3.7 | 0.2 | 6.3 | 12.7 | 6.6 | -2.3 | -1.0
CCN(CC)c1ccc(/C=N/NC(=O)c2ccc(Br)o2)cc1 | 31.0 | -7.8 | 26.1 | -0.5 | -11.2 | 91.5* | 55.4* | 3.8 | OX1R HTRF conf=90.4*;CHO-K1 HTRF cnt=7.9
COc1nc(N(c2ccccc2)c2ccccc2)nc(-n2ccnc2)n1 | 45.5* | 14.2 | 46.6 | 13.3 | 11.0 | 73.2 | 43.1* | 1.6
COc1ccc(/C=C/C(=O)O)cc1S(=O)(=O)NCc1cccnc1 | -6.5 | -3.1 | -8.5 | 1.9 | -11.8 | 14.3 | x | x
Cc1cc2nn(-c3ccccc3)nc2cc1NC(=O)c1cccs1 | 61.2* | 0.6 | 4.2 | 2.2 | -12.7 | 79.5* | 16.6 | 1.5 | OX1R HTRF conf=69.7*;CHO-K1 HTRF cnt=18.5*
COc1cccc2cc(-c3nc(-c4cccs4)cs3)c(=O)oc12 | 38.5 | 3.5 | 15.4 | 5.8 | -4.8 | 31.8 | 68.9* | -7.1
Nc1nc(/C=C/c2ccc(F)cc2)nc(-c2ccccc2O)n1 | -19.4 | -3.9 | 26.8 | -1.4 | -20.4 | 32.4 | x | x

Screens: PubChem BioAssay, The Scripps Research Institute Molecular Screening Center
